The nature of assay [1]: Cytotoxicity against human HCT116 cells assessed as reduction in cell viability measured after 48 hrs by MTT assay. The class given is functional, cell-based. The conditions noted are these: HCT-116, 48 h. The method, boiled down: (§1)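 Parental HCT116, HIF-1α/HIF-2α double-knockout and oncogenic-KRAS-knockout (wild-type KRAS) isogenic lines grown in DMEM + 10% FBS, 37 °C, 5% CO2. Seeded at 10,000 cells/well; compound added at various concentrations 24 h later.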
On the technique in general: Formazan colour is commonly taken as a measure of viable cells.

Assay [2] can be described thus: Cytotoxicity against human HIF1alpha and HIF2alpha deficit HCT116 cells assessed as reduction in cell viability measured after 48 hrs by MTT assay. The class given is functional, cell-based. The conditions noted are these: HCT-116, 48 h. In outline:
as §1

Assay [3] is described as follows: Cytotoxicity against oncogenic KRAS knockout human HCT116 cells assessed as reduction in cell viability measured after 48 hrs by MTT assay. The class given is functional, cell-based. Particulars: HCT-116, 48 h. In outline:
as §1

Assay [4] can be described thus: Cytotoxicity against human HIF1alpha and HIF2alpha deficit HCT116 cells assessed as reduction in cell viability measured after 48 hrs by MTT assay relative to parental HCT116 cells. The class given is functional. The conditions noted are these: HCT-116, 48 h. In outline:
(§2)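 Same isogenic HCT116 MTT set-up: cells in DMEM + 10% FBS at 37 °C, 5% CO2, 10,000 cells/well, dosed at graded concentrations after 24 h, MTT read 48 h post-treatment. Maximum efficacy in each knockout line expressed as percent of that in parental HCT116.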

A short description of assay [5]: Cytotoxicity against oncogenic KRAS knockout human HCT116 cells expressing wild type KRAS assessed as reduction in cell viability measured after 48 hrs by MTT assay relative to parental HCT116 cells. Particulars: HCT-116, 48 h. The class given is functional. The method, boiled down: as §2
Assay [6] can be described thus: Cytotoxicity against human HCT116 cells assessed as reduction in cell viability measured after 48 hrs by ATPlite 1step luminescence assay. The class given is functional, cell-based. Particulars: HCT-116, 48 h. A general note: ATP-based viability assays read luminescence as a measure of living cells.
A short description of assay [7]: Cytotoxicity against human HIF1alpha and HIF2alpha deficit HCT116 cells assessed as reduction in cell viability measured after 48 hrs by ATPlite 1step luminescence assay. The class given is functional, cell-based. Particulars: HCT-116, 48 h.
Assay [8] in a line: Cytotoxicity against oncogenic KRAS knockout human HCT116 cells expressing wild type KRAS assessed as reduction in cell viability measured after 48 hrs by ATPlite 1step luminescence assay. The assay is classed as functional, cell-based. Particulars: HCT-116, 48 h.
Assay [9] can be described thus: Cytotoxicity against human HIF1alpha and HIF2alpha deficit HCT116 cells assessed as reduction of cell viability measured after 48 hrs by ATPlite 1step luminescence assay relative to parental HCT116 cells. The assay is classed as functional. The conditions noted are these: HCT-116, 48 h.
Assay [10] can be described thus: Cytotoxicity against oncogenic KRAS knockout human HCT116 cells expressing wild type KRAS assessed as reduction in cell viability measured after 48 hrs by ATPlite 1step luminescence assay relative to parental HCT116 cells. The class given is functional. Particulars: HCT-116, 48 h.
The test system of assay [11] is HCT-116. In words: Selectivity ratio of IC50 for human HIF1alpha and HIF2alpha deficit HCT116 cells to IC50 for human HCT116 cells. The assay is classed as functional.
Assay [12] deals with HCT-116. In words: Selectivity ratio of IC50 for oncogenic KRAS knockout human HCT116 cells to IC50 for human HCT116 cells. The class given is functional.

`CC[C@H](C)[C@@H](C(=O)N1C(=O)C=C(OC)[C@@H]1Cc1ccccc1)N(C)C(=O)[C@H](C(C)C)N(C)C(=O)[C@@H](NC(=O)[C@H](C(C)C)N(C)C)C(C)C`: the IC50 (usually the concentration that inhibits the measured activity by half) was found to be 3900 nM in [1], 5200 nM in assay [2] and 8600 nM in [3]. In addition, the Emax in assay [4] came to 67%; in assay [5], 100%.

As to `CC[C@H](C)[C@@H]([C@@H](CC(=O)N1CCC[C@H]1[C@H](OC)[C@@H](C)C(=O)N[C@@H](Cc1ccccc1)c1nccs1)OC)N(C)C(=O)[C@@H](NC(=O)[C@H](C(C)C)N(C)C)C(C)C` [DOLASTATIN-10], the IC50 in [6] came to 0.48 nM; in assay [7] it was 65 nM; in assay [8], 24 nM. The figures for the Emax in assay [9] and in assay [10] were 74% and 83%, respectively. For the same compound, the “Ratio IC50” value in the assay on HCT-116 [11] and with HCT-116 [12] was greater than 50 in each case.

`CCCCCCCC(=O)SCC/C=C/[C@@H]1CC(=O)NCc2nc(cs2)C2=N[C@@](C)(CS2)C(=O)N[C@@H](C(C)C)C(=O)O1` [LARGAZOLE]: the IC50 was found to be 6.41 nM in assay [6], 18 nM in assay [7] and 3.7 nM in assay [8]. In addition, the Emax in [9] stood at 70%; in assay [10], 67%.

The values above are taken from ChEMBL document CHEMBL3861973, “Caldoramide, a Modified Pentapeptide from the Marine Cyanobacterium Caldora penicillata” (J Nat Prod, 2016).
